The source made the active and inactive calls. No cut-off for these calls is given here.
Legend:
[1] = biological target: T1, Glucocorticoid receptor (Mus musculus) (UniProt P06537); test: (§1) Displacement of 1 x 10^-8 M of [1,2,3-3H]-triamcinolone acetonide from glucocorticoid receptor in soluble fraction of mouse L929 cells after 20 hrs; assay type: cell-based
T1 sequence (whole entry): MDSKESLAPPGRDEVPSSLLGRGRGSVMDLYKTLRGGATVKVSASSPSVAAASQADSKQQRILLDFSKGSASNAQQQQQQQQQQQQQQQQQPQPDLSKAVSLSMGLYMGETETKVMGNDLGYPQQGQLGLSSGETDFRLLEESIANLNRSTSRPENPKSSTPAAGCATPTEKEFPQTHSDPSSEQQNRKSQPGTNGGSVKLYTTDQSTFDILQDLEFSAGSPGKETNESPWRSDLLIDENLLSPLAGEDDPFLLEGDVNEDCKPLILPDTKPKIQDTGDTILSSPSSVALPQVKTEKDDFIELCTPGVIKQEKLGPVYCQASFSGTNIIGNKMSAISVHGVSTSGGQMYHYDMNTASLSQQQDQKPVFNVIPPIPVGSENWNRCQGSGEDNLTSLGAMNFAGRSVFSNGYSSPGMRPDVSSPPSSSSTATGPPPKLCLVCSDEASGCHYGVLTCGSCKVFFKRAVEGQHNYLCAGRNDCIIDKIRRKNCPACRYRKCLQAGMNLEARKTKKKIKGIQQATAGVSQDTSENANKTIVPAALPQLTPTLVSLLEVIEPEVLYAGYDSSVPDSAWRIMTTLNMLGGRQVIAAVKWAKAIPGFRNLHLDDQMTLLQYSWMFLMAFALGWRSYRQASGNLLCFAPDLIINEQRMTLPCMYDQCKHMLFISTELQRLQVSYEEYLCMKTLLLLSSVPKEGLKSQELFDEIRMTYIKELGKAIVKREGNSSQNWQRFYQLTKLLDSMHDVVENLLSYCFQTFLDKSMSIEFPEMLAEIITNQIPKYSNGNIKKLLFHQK

[2] = Alkylating activity of the compound assessed as alkylation of 4-(p-nitrobenzyl)pyridine at 10^-4 M after 20 mins by colorimetric analysis; assay type: physicochemical; conditions: 100 µM
[3] = biological target: T2, Glucocorticoid receptor (Mus musculus, UniProt P06537); test: Displacement of 2 x 10^-8 M of [1,2,3-3H]-triamcinolone acetonide from glucocorticoid receptor in soluble fraction of mouse L929 cells after 20 hrs; assay type: cell-based; conditions: read-out: Kd(app)
T2 sequence (P06537 whole entry): T1 sequence (whole entry)

[4] = Alkylating activity of the compound assessed as alkylation of 4-(p-nitrobenzyl)pyridine at 10^-4 M after 20 mins by colorimetric analysis relative to mechlorethamine; assay type: physicochemical; conditions: 100 µM
[5] = tested on: L929; test: Growth inhibition of mouse L929 cells after 6 days; assay type: functional, cell-based
Summary of the method: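 L929 mouse fibroblasts in monolayer in Joklik medium, steroids added in DMSO (0.1% of medium volume) early in growth. Cells harvested and counted 6 days later. Mean of three replicate cultures, expressed as percent of vehicle-control growth.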

[6] = biological target: T1, Glucocorticoid receptor (Mus musculus); test: Displacement of [1,2,3-3H]-triamcinolone acetonide from glucocorticoid receptor in soluble fraction of mouse L929 cells at 10^-6 M preincubated for 4 hrs followed by [3H]-triamcinolone acetonide addition measured after 18 hrs by double reciprocal plot analysis; assay type: cell-based
Summary of the method: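 L929 100 000g supernatant preincubated 4 h on ice with vehicle, 10⁻⁶ M agent or 10⁻⁷ M cortisol. Varied [3H]triamcinolone acetonide then added, incubation continued 18 h. Bound counted after Sephadex G-25 separation; nonspecific (3×10⁻⁵ M dexamethasone) subtracted. Specific binding plotted against free ligand and in double-reciprocal form.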

[7] = Alkylating activity of the compound assessed as alkylation of 4-(p-nitrobenzyl)pyridine after 20 mins by colorimetric analysis; assay type: physicochemical
Summary of the method: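 Test agent at 10⁻⁴ M in 1% Me₂SO in water; 3 mL aliquots heated 20 min in boiling water bath with 4-(p-nitrobenzyl)pyridine in acetate buffer pH 4.0. Purple adduct developed with 5.0 N NaOH, extracted into ethyl acetate, A540 read exactly 6 min after base. Value read off mechlorethamine standard curve, expressed relative to mechlorethamine.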

[8] = tested on: L929; test: Growth inhibition of mouse L929 cells at 3 x 10^-7 M preincubated for 48 hrs followed by compound washout; assay type: functional, cell-based
Summary of the method: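 L929 monolayers (15 mL) dosed day 1, 18 h after seeding, at 3×10⁻⁷ M final, vehicle DMSO. Day 3 medium changed, half switched to steroid-free medium. Medium renewed every other day, cells per bottle counted. Mean and standard error of three replicate cultures.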

[9] = biological target: T3, Estrogen receptor (Rattus norvegicus, UniProt P06211); test: Displacement of radiolabeled estradiol from estradiol receptor in rat uterine cytosol; parameters: species or system Uterus
T3 sequence (P06211 whole entry): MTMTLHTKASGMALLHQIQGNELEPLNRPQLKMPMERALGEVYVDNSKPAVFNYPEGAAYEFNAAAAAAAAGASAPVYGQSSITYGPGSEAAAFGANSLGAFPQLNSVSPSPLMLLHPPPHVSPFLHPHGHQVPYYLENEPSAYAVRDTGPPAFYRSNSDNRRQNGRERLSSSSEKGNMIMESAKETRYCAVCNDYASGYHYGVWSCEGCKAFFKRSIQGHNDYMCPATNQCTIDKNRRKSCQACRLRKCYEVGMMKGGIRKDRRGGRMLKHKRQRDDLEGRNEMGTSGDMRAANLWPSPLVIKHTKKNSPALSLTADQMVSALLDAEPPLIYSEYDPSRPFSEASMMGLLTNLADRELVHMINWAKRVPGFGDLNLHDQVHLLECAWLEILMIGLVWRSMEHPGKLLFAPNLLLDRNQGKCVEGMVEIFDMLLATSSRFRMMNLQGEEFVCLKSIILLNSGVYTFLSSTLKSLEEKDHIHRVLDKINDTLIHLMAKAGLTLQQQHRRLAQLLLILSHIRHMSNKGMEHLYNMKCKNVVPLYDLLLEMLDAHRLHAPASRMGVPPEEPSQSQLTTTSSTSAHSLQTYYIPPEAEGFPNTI

[10] = biological target: T2, Glucocorticoid receptor; test: as §1; assay type: cell-based

SMILES: C[C@]12CCC(=O)C=C1CC[C@@H]1[C@@H]2[C@@H](O)C[C@@]2(C)[C@H]1CC[C@]2(O)C(=O)COP(=O)(O)O
- inhibition [1]: inactive

SMILES: C[C@]12CCC(=O)C=C1CC[C@@H]1[C@@H]2[C@@H](O)C[C@@]2(C)[C@H]1CC[C@]2(O)C(=O)COC(=O)N(CCCl)CCCl
- Activity [2]: Active
- Kd [3]: 430 nM
- Activity [4]: 20%
- growth inhibition (GI) [5]: Active
- inhibition [6]: inactive

SMILES: C[C@]12CCC(=O)C=C1CC[C@@H]1[C@@H]2[C@@H](O)C[C@@]2(C)[C@H]1CC[C@]2(O)C(=O)CO [HYDROCORTISONE]
- Activity [7]: Not Active
- growth inhibition (GI) [5]: Active

SMILES: C[C@]1(c2ccccc2)O[C@@H]2C[C@H]3[C@@H]4CCC5=CC(=O)C=C[C@]5(C)[C@@]4(F)[C@@H](O)C[C@]3(C)[C@]2(C(=O)CO)O1
- inhibition [1]: Active

SMILES: CC1(C)O[C@@H]2C[C@H]3[C@@H]4CCC5=CC(=O)C=C[C@]5(C)[C@@]4(F)[C@@H](O)C[C@]3(C)[C@]2(C(=O)CO)O1 [TRIAMCINOLONE ACETONIDE]
- growth inhibition (GI) [8]: inactive
- Activity [7]: Not Active
- growth inhibition (GI) [5]: Active

SMILES: C[C@]12CC[C@@H]3c4ccc(OC(=O)Cc5ccc(N(CCCl)CCCl)cc5)cc4CC[C@H]3[C@@H]1CC[C@@H]2OC(=O)Cc1ccc(N(CCCl)CCCl)cc1 [ESTRADIOL MUSTARD]
- Kd [9]: 3000 nM

SMILES: C[C@]12CCC(=O)C=C1CC[C@@H]1[C@@H]2[C@@H](O)C[C@@]2(C)[C@H]1CC[C@]2(O)C(=O)COC(=O)CCC(=O)O [HYDROCORTISONE HEMISUCCINATE ANHYDROUS]
- Kd [10]: 190 nM

SMILES: CC1(C)O[C@@H]2C[C@H]3[C@@H]4CCC5=CC(=O)C=C[C@]5(C)[C@@]4(F)[C@@H](O)C[C@]3(C)[C@]2(C(=O)COC(=O)N(CCCl)CCCl)O1
- Activity [2]: Active
- Kd [3]: 7.5 nM
- Activity [4]: 20%
- growth inhibition (GI) [8]: inactive
- growth inhibition (GI) [5]: Active

— ChEMBL document CHEMBL3272196, “Synthesis and biological action of two glucocorticoid alkylating agents” (J Med Chem, 1977)
